pIC50: −log10 of the molar value.
What was measured:
[1] = Cytotoxicity against human Jurkat T cells assessed as cell viability at 4 uM after 24 hrs by CellTiter-Glo assay relative to control; format: functional; conditions: read-out: Activity
Outline: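 Jurkat cells in 0.5% FBS RPMI were exposed to 4 µM compound or 0.1% DMSO for 24 h. Viability was read as ATP by CellTiter-Glo luminescence and expressed as percent of solvent control; below 60% counted as cell killing. Data: three experiments, triplicate.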

[2] = Cytotoxicity against human Jurkat T cells assessed as cell viability after 24 hrs by CellTiter-Glo assay; format: functional, cell-based
Outline: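 Jurkat cells were seeded the day before treatment in RPMI with 0.5% FBS (10,000 cells/well). They were treated in triplicate across an 8-point dose series starting at 10 µM, with DMSO ≤0.1% as solvent control. ATP was measured by CellTiter-Glo luminescence after 24 h; a time-0 reading separated cytostatic from cytotoxic effects. IC50 was fitted from the curve.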

[3] = target: T1, Inhibitor of nuclear factor kappa-B kinase subunit epsilon (Homo sapiens) (UniProt Q14164); assay: Inhibition of recombinant IKKepsilon (unknown origin) using ulight-rpS6 as substrate at 20 uM after 2 hrs by LANCE ultra TR-FRET assay relative to control
T1 sequence (whole entry): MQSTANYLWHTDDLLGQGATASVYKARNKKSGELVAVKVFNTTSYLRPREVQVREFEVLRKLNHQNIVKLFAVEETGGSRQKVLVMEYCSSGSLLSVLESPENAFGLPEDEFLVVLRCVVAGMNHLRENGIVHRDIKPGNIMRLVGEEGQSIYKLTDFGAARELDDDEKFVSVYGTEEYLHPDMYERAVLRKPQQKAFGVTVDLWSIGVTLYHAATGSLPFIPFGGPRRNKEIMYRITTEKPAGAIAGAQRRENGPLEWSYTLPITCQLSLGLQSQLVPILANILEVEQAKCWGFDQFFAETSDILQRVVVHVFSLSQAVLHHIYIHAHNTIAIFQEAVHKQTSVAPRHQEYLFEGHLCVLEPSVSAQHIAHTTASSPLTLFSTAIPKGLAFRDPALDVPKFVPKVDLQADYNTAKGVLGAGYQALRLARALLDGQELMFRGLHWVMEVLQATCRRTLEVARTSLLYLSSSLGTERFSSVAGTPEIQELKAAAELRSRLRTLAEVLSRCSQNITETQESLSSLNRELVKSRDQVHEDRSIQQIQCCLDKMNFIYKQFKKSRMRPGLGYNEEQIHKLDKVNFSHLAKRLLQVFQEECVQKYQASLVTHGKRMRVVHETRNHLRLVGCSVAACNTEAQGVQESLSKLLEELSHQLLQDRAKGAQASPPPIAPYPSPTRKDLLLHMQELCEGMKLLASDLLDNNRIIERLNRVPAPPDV

[4] = target: T2, Retinoic acid receptor alpha (Homo sapiens) (UniProt P10276); assay: Agonist activity at Gal4-fused RARalpha (unknown origin) transfected in HEK293 cells assessed as induction of transcriptional activity at 4 uM after 6 hrs by luciferase/beta-galactosidase reporter gene assay relative to control; format: cell-based
T2 sequence (whole entry): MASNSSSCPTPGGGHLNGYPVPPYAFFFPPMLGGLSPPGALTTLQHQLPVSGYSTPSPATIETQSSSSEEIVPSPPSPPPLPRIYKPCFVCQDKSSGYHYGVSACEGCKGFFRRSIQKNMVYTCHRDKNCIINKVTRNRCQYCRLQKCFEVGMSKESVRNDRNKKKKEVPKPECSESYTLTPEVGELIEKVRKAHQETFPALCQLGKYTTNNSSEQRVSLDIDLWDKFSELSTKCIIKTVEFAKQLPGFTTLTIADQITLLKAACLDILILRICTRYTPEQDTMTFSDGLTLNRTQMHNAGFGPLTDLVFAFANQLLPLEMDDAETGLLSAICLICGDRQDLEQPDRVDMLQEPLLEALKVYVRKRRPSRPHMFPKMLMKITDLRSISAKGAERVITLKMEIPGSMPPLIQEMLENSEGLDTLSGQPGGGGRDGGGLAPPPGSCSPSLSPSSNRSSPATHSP
Outline: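 Gal4-RARα or Gal4-RXRα (10 ng) plus 2 ng β-galactosidase vector, calcium phosphate transfection into HEK-293 cells carrying a 5×UAS luciferase reporter. After 16 h, cells were washed and given 5% charcoal-treated FBS medium, then rested 2 h. Stimulation was with 4 µM compound or 0.1% DMSO; controls were 1 µM atRA (RARα) or 1 µM CD3254 (RXRα). Harvest was at 6 h (RARα) or 24 h (RXRα). Luciferase/β-gal ratio was expressed as fold over unstimulated cells. Data: 2 experiments, triplicate.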

[5] = target: T3, Inhibitor of nuclear factor kappa-B kinase subunit beta (Homo sapiens, UniProt O14920); assay: Inhibition of recombinant IKKbeta (unknown origin) using ulight-IkappaomegaBalpha as substrate after 1 hr by LANCE ultra TR-FRET assay
T3 sequence (O14920 whole entry): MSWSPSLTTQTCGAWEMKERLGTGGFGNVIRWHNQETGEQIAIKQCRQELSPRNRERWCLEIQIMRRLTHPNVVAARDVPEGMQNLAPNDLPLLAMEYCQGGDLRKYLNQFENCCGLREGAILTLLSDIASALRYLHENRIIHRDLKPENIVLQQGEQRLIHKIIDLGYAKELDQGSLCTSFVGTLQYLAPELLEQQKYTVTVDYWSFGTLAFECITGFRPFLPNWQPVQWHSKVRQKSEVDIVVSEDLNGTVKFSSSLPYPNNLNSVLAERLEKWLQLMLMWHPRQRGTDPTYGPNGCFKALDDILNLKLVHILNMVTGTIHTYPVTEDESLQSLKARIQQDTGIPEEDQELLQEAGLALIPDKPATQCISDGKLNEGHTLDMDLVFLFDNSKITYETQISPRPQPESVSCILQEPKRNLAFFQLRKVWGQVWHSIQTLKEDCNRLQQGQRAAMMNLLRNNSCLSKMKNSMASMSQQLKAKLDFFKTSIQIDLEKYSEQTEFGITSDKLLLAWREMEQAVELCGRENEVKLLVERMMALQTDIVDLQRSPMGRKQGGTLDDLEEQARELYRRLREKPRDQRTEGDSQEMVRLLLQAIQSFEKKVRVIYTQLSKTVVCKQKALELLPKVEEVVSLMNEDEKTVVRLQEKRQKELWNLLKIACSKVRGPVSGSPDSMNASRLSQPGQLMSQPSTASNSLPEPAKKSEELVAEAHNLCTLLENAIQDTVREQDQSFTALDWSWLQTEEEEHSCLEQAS

Structure (SMILES)	viability at 4 µM [1] [%]	pIC50 [2]	inhibition [3] [%]	fold change (FC) [4]	pIC50 [5]
COc1nc(/C=C/C(=O)O)cnc1-c1ccc(O)c(C23CC4CC(CC(C4)C2)C3)c1	60.9	5.30	7.8		
Cc1cc(O)c(C23CC4CC(CC(C4)C2)C3)cc1-c1ncc(/C=C/C(=O)O)s1	92.3		0	1	
COCCOCOc1ccc(-c2ncc(-c3ccc(C(=O)O)cc3)nc2OC)cc1C12CC3CC(CC(C3)C1)C2	91.4		18.8	1.1	
Cc1cc(O)c(C23CC4CC(CC(C4)C2)C3)cc1-c1ccc(CC(=O)O)cc1Cl	45.8	5.40	8.5		
O=C(O)/C=C/c1cnc(-c2ccc(O)c(C34CC5CC(CC(C5)C3)C4)c2)s1	92.9		0	1.1	
COCCOCOc1cc(C)c(-c2ncc(/C=C/C(=O)O)nc2OC)cc1C12CC3CC(CC(C3)C1)C2	96.5		5.9	0.8	
O=C(O)c1ccc(-c2cnc(-c3ccc(O)c(C45CC6CC(CC(C6)C4)C5)c3)s2)cc1	6	5.65	11.6		5.47
COCCOCOc1cc(C)c(-c2ncc(-c3ccc(C(=O)O)cc3)s2)cc1C12CC3CC(CC(C3)C1)C2	59.5	5.24	17		5.35
Cc1cc(O)c(C23CC4CC(CC(C4)C2)C3)cc1-c1ccc(/C=C/C(=O)O)cc1Cl	34.1	5.39	11.9		
CC(=O)NCCCOc1cc(/C=C/C(=O)O)ccc1-c1cc(C23CC4CC(CC(C4)C2)C3)c(O)cc1C	28	5.58	5.2		
COCCOCOc1cc(C)c(-c2ccc(CC(=O)O)cc2Cl)cc1C12CC3CC(CC(C3)C1)C2	86.8		0	1.3	
COCCOCOc1ccc(-c2ncc(/C=C/C(=O)O)nc2OC)cc1C12CC3CC(CC(C3)C1)C2	94.9		9.4	1.1	
Cc1cc(O)c(C23CC4CC(CC(C4)C2)C3)cc1-c1ccc2cc(C(=O)O)ccc2c1Cl	7.7	5.66	41.5		5.32
COCCOCOc1ccc(-c2ncc(/C=C/C(=O)O)s2)cc1C12CC3CC(CC(C3)C1)C2	103		14.3	1	
COCCOCOc1cc(C)c(-c2ncc(/C=C/C(=O)O)s2)cc1C12CC3CC(CC(C3)C1)C2	96.1		11.1	1.9	
COCCOCOc1cc(C)c(-c2ccc(/C=C/C(=O)O)cc2Cl)cc1C12CC3CC(CC(C3)C1)C2	83.7		2.9	1.8	
COc1nc(/C=C/C(=O)O)cnc1-c1cc(C23CC4CC(CC(C4)C2)C3)c(O)cc1C	70.9	5.27	6.7		
COc1nc(-c2ccc(C(=O)O)cc2)cnc1-c1ccc(O)c(C23CC4CC(CC(C4)C2)C3)c1	14.9	5.50	26.1	1.9	5.11
COCCOCOc1ccc(-c2ncc(-c3ccc(C(=O)O)cc3)s2)cc1C12CC3CC(CC(C3)C1)C2	74.5		25.3	1.2	5.29
COCCOCOc1cc(C)c(-c2ccc3cc(C(=O)O)ccc3c2Cl)cc1C12CC3CC(CC(C3)C1)C2	33.1	5.25	13.7		5.15
Cc1cc(O)c(C23CC4CC(CC(C4)C2)C3)cc1-c1ncc(-c2ccc(C(=O)O)cc2)s1	39	5.36	0		5.32

— ChEMBL document CHEMBL3112476, “Inhibition of IκB kinase-β and IκB kinase-α by heterocyclic adamantyl arotinoids” (Bioorg Med Chem, 2014)
